Paper PMC4062594 (Nature chemical biology, 2014)
Positions count from the first letter of the chain named. Entries after “also recorded” stand apart in the source; their conditions may differ.

Legend:
PTP1B1-405 L192A/S372P = biological target: T1, PTP1B1-405 L192A/S372P (Homo sapiens, UniProt P18031, L192A/S372P); test: PTP assay, double point mutant; type: biochemical
T1 sequence (P18031 1-405 L192A/S372P): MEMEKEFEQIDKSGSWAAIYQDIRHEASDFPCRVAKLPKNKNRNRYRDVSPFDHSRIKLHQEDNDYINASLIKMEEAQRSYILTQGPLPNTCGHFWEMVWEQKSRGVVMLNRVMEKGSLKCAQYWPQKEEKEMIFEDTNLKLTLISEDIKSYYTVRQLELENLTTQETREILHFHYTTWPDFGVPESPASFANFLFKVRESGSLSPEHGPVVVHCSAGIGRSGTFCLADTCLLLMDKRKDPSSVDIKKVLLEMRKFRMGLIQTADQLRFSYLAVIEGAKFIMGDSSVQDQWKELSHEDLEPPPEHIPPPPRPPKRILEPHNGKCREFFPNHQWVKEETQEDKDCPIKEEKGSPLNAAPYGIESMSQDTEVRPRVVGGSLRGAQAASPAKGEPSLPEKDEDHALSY
Outline: (§1)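 Continuous fluorescence PTP assay with 10 nM purified PTP1B and 10 μM DiFMUP substrate. Emission at 450 nm was monitored for 20 minutes.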

MCF10A-NeuNT cells = test: Cell migration with PTP1B knock-down and re-expression; type: cell-based
Outline: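 MCF10A-NeuNT cells carried doxycycline-inducible control or PTP1B shRNA miRs; doxycycline (500 ng/mL) was added 12 h after seeding and refreshed every 12 h. Cells were transfected 24 h with wild type or L192A/S372P PTP1B, then left untreated or given test compound (1 or 2 μM). Cells were run in Matrigel invasion chambers (8.0 μm pores) for 24–48 h, and migrated cells were Giemsa-stained and counted. Three experiments, in duplicate.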

PTP1B (1-346) = biological target: T2, PTP1B (1-346) (Homo sapiens, UniProt P18031); test: PTP assay, truncation mutant; type: biochemical; details: similar to PTP1B1-321
T2 sequence (P18031 1-346): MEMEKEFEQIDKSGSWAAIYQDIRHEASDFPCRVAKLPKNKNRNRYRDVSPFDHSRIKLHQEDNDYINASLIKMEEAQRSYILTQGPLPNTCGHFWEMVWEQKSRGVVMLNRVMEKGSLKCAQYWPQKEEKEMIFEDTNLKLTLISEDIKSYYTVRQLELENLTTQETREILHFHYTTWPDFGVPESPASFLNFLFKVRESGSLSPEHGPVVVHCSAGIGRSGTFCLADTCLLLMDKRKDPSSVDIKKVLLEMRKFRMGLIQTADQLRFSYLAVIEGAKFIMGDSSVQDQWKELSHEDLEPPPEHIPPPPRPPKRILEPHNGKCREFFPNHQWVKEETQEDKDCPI
Outline: as §1

[1] = system: PTP1B V370, S372 and R373 to alanine; test: PTP assay, alanine point mutants; type: biochemical, human; details: data not shown
PTP1B1-321 = biological target: T3, PTP1B1-321 (Homo sapiens, UniProt P18031); test: Direct binding assay with [3H]-MSI-1436; details: scintillation counting
T3 sequence (P18031 1-321): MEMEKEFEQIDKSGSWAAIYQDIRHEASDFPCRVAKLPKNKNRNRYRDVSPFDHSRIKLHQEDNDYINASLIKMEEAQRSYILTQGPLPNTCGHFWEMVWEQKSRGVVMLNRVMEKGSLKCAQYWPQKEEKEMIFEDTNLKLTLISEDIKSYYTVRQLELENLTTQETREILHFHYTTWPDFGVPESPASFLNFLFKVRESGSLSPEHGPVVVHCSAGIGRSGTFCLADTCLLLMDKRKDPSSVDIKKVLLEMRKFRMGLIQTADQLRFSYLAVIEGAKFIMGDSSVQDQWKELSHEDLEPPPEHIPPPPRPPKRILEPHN
Outline: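 Protein was captured on Ni-NTA beads (10 min, 25°C) and washed three times with buffer containing 150 mM NaCl. Bound ligand was measured by scintillation and bead-bound protein by BCA. Free ligand was calculated as total minus bound, for Scatchard analysis.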

PTP1B1-405 [2] = biological target: T4, PTP1B1-405 (Homo sapiens, UniProt P18031); test: Limited proteolysis with trypsin; details: saturating concentrations of MSI-1436 (5 μM)
T4 sequence (P18031 1-405): T1 sequence (P18031 1-405 L192A/S372P) with A192L, P372S

[3] = patients; cited from earlier work
CFP-PTP1B1-321-YFP = biological target: T5, CFP-PTP1B1-321-YFP (Homo sapiens, UniProt P18031); test: Intramolecular FRET titration; type: binding; details: excitation at 440 nm, 0–5 μM MSI-1436
T5 sequence (P18031 1-321): T3 sequence (P18031 1-321)

10A.B2 cells = test: Cell migration assay; type: cell-based; details: 2D culture, similar extent to PTP1B-directed shRNA
PTP1B1-405 [4] = biological target: T4, PTP1B1-405; test: Direct binding assay with [3H]-MSI-1436
[5] = system: panel of breast cancer cells; test: Cell proliferation assay; type: cell-based
Outline: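 Cells (1 × 10^4) per well were grown 12–96 hours in growth medium without or with test compound (2 and 5 μM). Proliferation was read by CellTiter-Glo luminescence.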

SKBR3 cells = test: Cell migration assay; type: cell-based; details: HER2-positive, MSI-1436 5 µM

- inhibitory potency compared to PTP1B1-405 and PTP1B1-394 (PTP1B (1-346)): lower
- stoichiometry (PTP1B1-321): 1 mol/mol
- sensitivity to trypsin (PTP1B1-405 [2]): more trypsin-resistant state
- FRET (CFP-PTP1B1-321-YFP): did not result in FRET
- Hill coefficient (PTP1B1-405 [4]; Hill plot): 1.3
- stoichiometry (PTP1B1-405 [4]; scintillation counting): 2 mol/mol
Structure (SMILES): CC(C)[C@@H](CC[C@@H](C)[C@H]1CC[C@H]2[C@@H]3[C@H](O)C[C@H]4C[C@@H](NCCCNCCCCNCCCN)CC[C@]4(C)[C@H]3CC[C@]12C)OS(=O)(=O)O [MSI-1436, Trodusquemine]
- inhibition by MSI-1436 (PTP1B1-405 L192A/S372P): complete loss of inhibition; also recorded: insensitive to MSI-1436
- migration (MCF10A-NeuNT cells; PTP1B knock-down, reconstituted with PTP1B-L192A/S372P, MSI-1436 1 or 2 μM): no longer sensitive
- migration (MCF10A-NeuNT cells; PTP1B knock-down, reconstituted with wild type PTP1B, MSI-1436 1 or 2 μM): remained sensitive to inhibition
- migration (MCF10A-NeuNT cells; absence of doxycycline (endogenous PTP1B)): attenuated
- effect of alanine mutations on inhibition by MSI-1436 [1]: did not affect
- tolerability [3]: well tolerated
- migration (10A.B2 cells): inhibited migration
- nature of effects (cytostatic versus cytotoxic) [5]: primarily cytostatic, rather than cytotoxic
- proliferation ([5]; cells sensitive to Lapatinib, MSI-1436 2 and 5 μM): inhibited proliferation
- migration (SKBR3 cells): attenuated migration
